Consider ten compounds from ChEMBL document CHEMBL1129788, “Synthesis and biological activity of 3- and 5-amino derivatives of pyridine-2-carboxaldehyde thiosemicarbazone” (J Med Chem, 1996).

Assay [1] has as its system Mus musculus. As to the kind of experiment: Average survival time includes only those mice that died prior to day 60(daily dosage 80 mg/kg).
For assay [2], the system named is Mus musculus. As to the kind of experiment: T/C(100) represents the ratio of the survival time of treated to control animals x 100(daily dosage 80 mg/kg). In kind it is functional.
Assay [3] has as its system Mus musculus. As to the kind of experiment: Average change in body weight from onset to termination of therapy(daily dosage 40 mg/kg). Format: functional.
A further assay deals with L1210. The assay is described as follows: Compound was tested for inhibition of L1210 cells growth in culture. In kind it is functional, cell-based. As to conditions: Mus musculus. The essentials: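 L1210 cells seeded at 2000/well; test agents added 24 h later at various concentrations (at least five per agent). Growth read colorimetrically after adding phenazine methosulfate, with 2-3 h incubation at 37 °C and reading at 492 nm. IC50 is the concentration giving 50% growth inhibition.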

Assay [4] is filed under the species Mus musculus. The assay is described as follows: Long time survivors(out of 5) are the number of mice that survived for > 60 days relative to the total number of treated mice. Format: functional.
In assay [5] the target is T1, Ribonucleoside-diphosphate reductase subunit M2 (Homo sapiens, UniProt P31350).
T1 sequence (P31350 whole entry): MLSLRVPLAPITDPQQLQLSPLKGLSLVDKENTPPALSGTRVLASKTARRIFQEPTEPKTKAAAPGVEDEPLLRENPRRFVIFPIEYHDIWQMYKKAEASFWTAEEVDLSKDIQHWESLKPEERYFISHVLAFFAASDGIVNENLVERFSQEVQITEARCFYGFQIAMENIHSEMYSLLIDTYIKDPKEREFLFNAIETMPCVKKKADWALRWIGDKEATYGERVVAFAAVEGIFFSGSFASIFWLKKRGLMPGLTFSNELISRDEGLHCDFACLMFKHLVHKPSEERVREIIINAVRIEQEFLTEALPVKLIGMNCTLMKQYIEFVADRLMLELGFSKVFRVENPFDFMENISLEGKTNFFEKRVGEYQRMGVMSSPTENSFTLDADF
The assay is described as follows: Inhibitory activity against CDP reductase. A digest of the protocol:
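Ribonucleoside diphosphate reductase prepared as non-heme iron and effector-binding subunits. IC50 is 50% inhibition, the mean of two separate determinations.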

For assay [6], the system named is Mus musculus. As to the kind of experiment: T/C(100) represents the ratio of the survival time of treated to control animals x 100(daily dosage 60 mg/kg). In kind it is functional.
Assay [7] deals with Mus musculus. The assay is described as follows: Average survival time includes only those mice that died prior to day 60(daily dosage 40 mg/kg). Format: functional.
Assay [8] deals with Mus musculus. As to the kind of experiment: T/C(100) represents the ratio of the survival time of treated to control animals x 100(daily dosage 40 mg/kg). Format: functional.
The subject of assay [9] is Mus musculus. As to the kind of experiment: Average survival time includes only those mice that died prior to day 60(daily dosage 40 mg/kg).
In assay [10] the test system is Mus musculus. As to the kind of experiment: Average survival time includes only those mice that died prior to day 60(daily dosage 60 mg/kg).
Assay [11] has as its system Mus musculus. As to the kind of experiment: Average survival time includes only those mice that died prior to day 80(daily dosage 40 mg/kg). Format: functional.
The mark [12] stands for this setting: dose 80 mg/kg, in the assay text read “daily dosage 80 mg/kg” for “daily dosage 40 mg/kg”.
Setting [13] is: dose 60 mg/kg, in the assay text read “daily dosage 60 mg/kg” for “daily dosage 40 mg/kg”.

SMILES strings stand for the structures.

`C=CCNc1cccnc1/C=N/N=C(/N)S` returned an Average survival in the assay with Mus musculus [1] of 10.1 days. The T/C with Mus musculus [2] turned out to be 126. Besides, the Weight with Mus musculus [3] (setting [12]) is -2.6%. For the same compound, the half-maximal inhibitory concentration (IC50) with L1210 is greater than 10000 nM; in assay [5] it was 1700 nM. In addition, the Survivors in the assay filed under Mus musculus [4] is on record as 0.
On to `C=CCNc1ccc(/C=N/N=C(/N)S)nc1`, for which the T/C in the assay on Mus musculus [6] is 215. For the same compound, the half-inhibitory concentration (IC50) came to 4400 nM with L1210 and 1400 nM in [5]. For the same compound, the Survivors in the assay filed under Mus musculus [4] came to 0. In the assay with Mus musculus [7], this compound registered an Average survival of 17.2 days.
For the compound `CCCCNc1ccc(/C=N/N=C(/N)S)nc1`, in the assay with Mus musculus [8], the T/C is on record as 115. Besides, the Weight in the assay with Mus musculus [3] (dose 40 mg/kg) is reported as -4%. Besides, the concentration for half-maximal inhibition (IC50) in the assay on L1210 came out at 7800 nM; in assay [5] it was 2500 nM. In addition, the Survivors in the assay listed under Mus musculus [4] came out at 0. Also, the Average survival in the assay with Mus musculus [9] came out at 9.2 days.
`CCNc1ccc(/C=N/N=C(/N)S)nc1` showed an Average survival with Mus musculus [1] of 16.3 days. Further, the T/C in the assay with Mus musculus [2] was found to be 204. In addition, the Weight with Mus musculus [3] (setting [12]) is listed as -3.4%. For the same compound, the results for the IC50 (in the assay with L1210; in assay [5]) were 3400 nM and 1000 nM, respectively. Further, the Survivors in the assay filed under Mus musculus [4] was determined as 0.
For `CCCNc1ccc(/C=N/N=C(/N)S)nc1`, in the assay with Mus musculus [10], the Average survival was found to be 11.7 days. The Weight in the assay on Mus musculus [3] (setting [13]) is recorded as -5.2%. The T/C in the assay with Mus musculus [6] is on record as 146. The IC50 in the assay on L1210 is 5100 nM; in assay [5], 1400 nM. Further, the Survivors in the assay filed under Mus musculus [4] came out at 0.
For the compound `CNc1ccc(/C=N/N=C(/N)S)nc1`, the Weight in the assay on Mus musculus [3] (setting [13]) is -4.4%. In the assay on Mus musculus [6], the T/C turned out to be 223. Besides, the IC50 in the assay on L1210 was 2400 nM; in [5] it was 1300 nM. The Survivors in the assay listed under Mus musculus [4] came out at 0. In the assay with Mus musculus [7], this compound yielded an Average survival of 17.8 days.
Take `N/C(S)=N/N=C/c1cc(CN2CCOCC2)c(N)cn1`: in the assay with Mus musculus [8], the T/C is 125. Besides, the Weight in the assay on Mus musculus [3] (dose 40 mg/kg) is given as -3.5%. The figures for the half-maximal inhibitory concentration (IC50) (with L1210; in assay [5]) were greater than 10000 nM and 11000 nM, respectively. In the assay listed under Mus musculus [4], this compound came in with a Survivors of 0. Moreover, the Average survival in the assay with Mus musculus [9] was 10 days.
Consider `N/C(S)=N/N=C/c1ncc(N)cc1N`, for which, in the assay on Mus musculus [3] (setting [13]), the Weight is -17.1%. Besides, the T/C in the assay on Mus musculus [6] amounted to 135. The half-maximal inhibitory concentration (IC50) in the assay with L1210 came out at 1100 nM; in [5], 9000 nM. Moreover, the Survivors in the assay listed under Mus musculus [4] was 2. Moreover, the Average survival in the assay on Mus musculus [7] came out at 10.8 days.
As for `CNc1cccnc1/C=N/N=C(/N)S`, the T/C in the assay on Mus musculus [8] is given as 148. Also, in the assay on Mus musculus [3] (dose 40 mg/kg), the Weight is -2.9%. For the same compound, the concentration for half-maximal inhibition (IC50) in the assay on L1210 was 1500 nM; in [5], 1000 nM. The Survivors in the assay listed under Mus musculus [4] stood at 0. Further, in the assay on Mus musculus [9], the Average survival was found to be 11.8 days.
For the compound `NCc1ccc(/C=N/N=C(/N)S)nc1`, the T/C in the assay with Mus musculus [2] is given as 168. The Weight in the assay with Mus musculus [3] (setting [12]) is on record as -2.4%. The IC50 in the assay with L1210 was 2100 nM; in assay [5] it was 2500 nM. In the assay with Mus musculus [11], this compound had an Average survival of 13.4 days. Besides, the Survivors in the assay filed under Mus musculus [4] was found to be 1.
